For nine compounds, IC50 results are on record in ChEMBL document CHEMBL1124145, “Dinucleotide analogues as inhibitors of thymidine kinase, thymidylate kinase, and ribonucleotide reductase” (J Med Chem, 1988).

SMILES strings stand for the structures.

Holding throughout (type): cell-based
Assay [1] is described as follows: Concentration required to reduce Ribonucleotide reductase rate by 50% in L1210 cells. The essentials:
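Enzyme: crude L1210 extract brought to pH 5.2 with 1 M acetic acid; the precipitate was dissolved in 50 mM Tris-HCl pH 8.0. CDP reductase activity was measured by a published method. Data were fitted by nonlinear least-squares regression to response = a + b ln[inhibitor] with weighted error, and the IC50 was taken from the fit.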

The next assay has as its target T1, Thymidylate kinase (Homo sapiens, UniProt P23919).
T1 sequence (P23919 whole entry): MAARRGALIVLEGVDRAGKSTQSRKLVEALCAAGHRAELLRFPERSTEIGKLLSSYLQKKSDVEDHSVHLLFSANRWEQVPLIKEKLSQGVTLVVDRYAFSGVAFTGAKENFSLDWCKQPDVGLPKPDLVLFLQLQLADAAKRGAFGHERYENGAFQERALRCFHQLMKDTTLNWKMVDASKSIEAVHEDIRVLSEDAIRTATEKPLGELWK
In words: Concentration required to reduce Thymidylate kinase rate by 50% in human blast cells. In a few lines: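 Enzyme: dialyzed extract of blast cells from an acute myeloid leukemia patient. Data were fitted by nonlinear least-squares regression to response = a + b ln[inhibitor], error weighting 1/(γ+γ)^2, and the IC50 was derived from the fit.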

Assay [2] is described as follows: Concentration required to reduce thymidine kinase rate by 50% in L1210 cells. In a few lines: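 Cytoplasmic isoenzyme affinity-purified from L1210 cells. Reaction: 1 mM ATP, 1 mM MgCl2, 10 μM [3H]thymidine (150 μCi/μmol), 5% sucrose, 40 mM Tris pH 7.8. Inhibitor ranged 0-500 μM. Inhibitor concentrations were verified by UV absorbance at 260 nm.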

One may read the IC50 as the concentration that inhibits the measured activity by half.

Turning to `Cc1cn([C@H]2C[C@H](O)[C@@H](CO[P@@](=O)(O)O[P@@](=O)(O)O[P@@](=O)(O)O[P@@](=O)(O)OC[C@H]3O[C@@H](n4cnc5c(N)ncnc54)[C@H](O)[C@@H]3O)O2)c(=O)[nH]c1=O`, the figures for the IC50 (in assay [1]; against Thymidylate kinase; in assay [2]) were 77 µM, 290 µM and 15 µM, respectively.

As to `Cc1cn(C2C[C@H](O)[C@@H](COP(=O)(O)CP(=O)(O)OP(=O)(O)OP(=O)(O)OC[C@H]3OC(n4cnc5c(N)ncnc54)[C@H](O)[C@@H]3O)O2)c(=O)[nH]c1=O` (some centres undefined), the IC50 is 300 µM in assay [1], 340 µM on Thymidylate kinase and 17 µM in assay [2].

Turning to `Cc1cn(C2C[C@H](O)[C@@H](COP(=O)(O)CP(=O)(O)OP(=O)(O)OP(=O)(O)OP(=O)(O)OP(=O)(O)OC[C@H]3OC(n4cnc5c(N)ncnc54)[C@H](O)[C@@H]3O)O2)c(=O)[nH]c1=O` (some centres undefined), the IC50 in assay [1] turned out to be 230 µM; on Thymidylate kinase it was 4 µM; in assay [2] it was 19.7 µM.

In the case of `Cc1cn(C2C[C@H](O)[C@@H](COP(=O)(O)OP(=O)(O)OP(=O)(O)OC[C@H]3OC(n4cnc5c(N)ncnc54)[C@H](O)[C@@H]3O)O2)c(=O)[nH]c1=O` (some centres undefined), the values for the IC50 (in assay [1]; at Thymidylate kinase; in assay [2]) were over 500 µM, 1230 µM and over 500 µM, respectively.

`Cc1cn(C2C[C@H](O)[C@@H](COP(=O)(O)CP(=O)(O)OP(=O)(O)OC[C@H]3OC(n4cnc5c(N)ncnc54)[C@H](O)[C@@H]3O)O2)c(=O)[nH]c1=O` (some centres undefined): the figures for the half-maximal inhibitory concentration (IC50) (in assay [1]; at Thymidylate kinase; in assay [2]) were 460 µM, 730 µM and over 500 µM, respectively.

With `Cc1cn(C2C[C@H](O)[C@@H](COP(=O)(O)CP(=O)(O)OP(=O)(O)OP(=O)(O)OP(=O)(O)OC[C@H]3OC(n4cnc5c(N)ncnc54)[C@H](O)[C@@H]3O)O2)c(=O)[nH]c1=O` (some centres undefined), the results for the half-inhibitory concentration (IC50) (in assay [1]; against Thymidylate kinase; in assay [2]) were 130 µM, 6 µM and 9.2 µM, respectively.

Turning to `Cc1cn([C@H]2C[C@H](O)[C@@H](COP(=O)(O)OP(=O)(O)OP(=O)(O)OP(=O)(O)OP(=O)(O)OC[C@H]3O[C@@H](n4cnc5c(N)ncnc54)[C@H](O)[C@@H]3O)O2)c(=O)[nH]c1=O`, the concentration for half-maximal inhibition (IC50) in assay [1] was 14 µM; against Thymidylate kinase, 8 µM; in assay [2] it was 2.5 µM.

`Cc1cn(C2C[C@H](O)[C@@H](COP(=O)(O)OP(=O)(O)OP(=O)(O)OP(=O)(O)OP(=O)(O)OP(=O)(O)OC[C@H]3OC(n4cnc5c(N)ncnc54)[C@H](O)[C@@H]3O)O2)c(=O)[nH]c1=O` (some centres undefined): the half-inhibitory concentration (IC50) worked out at 20 µM in assay [1] and 6 µM against Thymidylate kinase.

On Thymidylate kinase, `Nc1ncnc2c1ncn2C1O[C@H](COP(=O)(O)OP(=O)(O)OP(=O)(O)OP(=O)(O)OP(=O)(O)OC[C@H]2OC(n3cnc4c(N)ncnc43)[C@H](O)[C@@H]2O)[C@@H](O)[C@H]1O` (some centres undefined) came in with an IC50 of over 1000 µM.
